PMC3690701 (Bioorganic & medicinal chemistry, 2011)

Columns and labels:
human Pgp = human Pgp (Homo sapiens, UniProt P08183); conditions: for logIC50: fitted parameter±standard error, GraphPad Prism, R123 efflux, MDCKII-MDR1
Pgp/BCRP at the BBB [1] = assay: small-animal PET of [18F]4b in rats before/after unlabelled 1; assay type: in vivo, rat; conditions: 25 min after tracer injection, scanned 2 h after 1 (5 mg/kg), p=0.0002
In short: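 Naïve rats were kept under isoflurane (2.5% induction, 1.5–2% maintenance) at about 38°C, with femoral artery and vein catheters. The tracer was given as an i.v. bolus (33±3 MBq) in saline/EtOH/PEG300 (50/15/35). Arterial samples were gamma-counted, and whole-brain TACs were expressed as SUV. Groups were compared by 2-tailed Student's t-test.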

[2] = assay type: in vivo, rat
[3] = plasma protein binding by ultrafiltration; assay type: in vitro ADME, rat; conditions: 30 min at 37°C, n=3
In short: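 Fresh plasma from naïve rats was incubated with the 18F-labelled tracer for 30 min at 37°C. Bound and free tracer were then separated by ultrafiltration through centrifugal filter devices.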

Pgp/BCRP at the BBB [4] = conditions: mouse brain, unlabelled 1 0.1-10 mg/kg i.v.; cited from earlier work
Pgp = conditions: cited from earlier work
human BCRP = conditions: 3H-labelled tariquidar 1 nM, reversed by fumitremorgin C; cited from earlier work

Sequence of human Pgp (P08183 whole entry): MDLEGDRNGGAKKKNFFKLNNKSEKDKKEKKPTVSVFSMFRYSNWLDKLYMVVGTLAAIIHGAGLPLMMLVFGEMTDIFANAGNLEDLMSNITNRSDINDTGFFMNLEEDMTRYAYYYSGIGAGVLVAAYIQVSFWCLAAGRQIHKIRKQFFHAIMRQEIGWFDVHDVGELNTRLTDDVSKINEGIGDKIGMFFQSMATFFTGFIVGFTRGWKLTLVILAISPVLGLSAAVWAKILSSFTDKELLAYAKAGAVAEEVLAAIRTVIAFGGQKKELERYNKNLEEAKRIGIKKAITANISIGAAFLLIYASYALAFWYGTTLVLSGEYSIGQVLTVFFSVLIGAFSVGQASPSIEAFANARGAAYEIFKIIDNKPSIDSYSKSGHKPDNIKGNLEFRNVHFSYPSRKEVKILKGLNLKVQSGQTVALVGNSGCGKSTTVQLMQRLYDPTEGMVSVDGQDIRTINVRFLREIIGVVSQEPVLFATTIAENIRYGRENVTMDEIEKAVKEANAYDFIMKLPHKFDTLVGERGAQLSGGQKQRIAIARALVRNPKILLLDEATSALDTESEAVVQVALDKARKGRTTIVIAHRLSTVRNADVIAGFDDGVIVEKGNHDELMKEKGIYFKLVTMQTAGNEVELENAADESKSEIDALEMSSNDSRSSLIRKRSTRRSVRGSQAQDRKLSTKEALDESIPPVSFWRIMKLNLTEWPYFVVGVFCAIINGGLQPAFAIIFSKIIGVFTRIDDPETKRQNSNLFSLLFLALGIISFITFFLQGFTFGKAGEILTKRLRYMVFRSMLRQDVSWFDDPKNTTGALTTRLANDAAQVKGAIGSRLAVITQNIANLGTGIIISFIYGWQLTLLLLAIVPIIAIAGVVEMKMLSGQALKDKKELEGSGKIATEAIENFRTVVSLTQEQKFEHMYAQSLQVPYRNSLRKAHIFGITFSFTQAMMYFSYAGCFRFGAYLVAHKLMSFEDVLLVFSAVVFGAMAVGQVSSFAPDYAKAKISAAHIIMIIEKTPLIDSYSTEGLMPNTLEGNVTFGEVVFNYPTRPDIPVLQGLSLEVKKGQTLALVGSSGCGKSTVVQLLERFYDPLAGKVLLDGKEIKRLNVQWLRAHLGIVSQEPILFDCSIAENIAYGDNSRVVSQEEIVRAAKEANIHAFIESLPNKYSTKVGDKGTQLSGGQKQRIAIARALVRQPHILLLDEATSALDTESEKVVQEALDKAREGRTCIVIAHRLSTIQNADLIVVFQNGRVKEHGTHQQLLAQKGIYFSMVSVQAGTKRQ

`COc1cc2c(cc1OC)CN(CCc1ccc(NC(=O)c3ccc(Cl)c4c(=O)c5cccc(OC)c5[nH]c34)cc1)CC2` [4a, 1-Chloro-N-(4-(2-(6,7-dimethoxy-1,2,3,4-tetrahydroisoquinolin-2-yl)ethyl)phenyl)-5-methoxyacridone-4-carboxamide] gave a logIC50 (human Pgp) of 0.58±0.04.
For `COc1cc2c(cc1OC)CN(CCc1ccc(NC(=O)c3ccc(F)c4c(=O)c5cccc(OC)c5[nH]c34)cc1)CC2` [4b, N-(4-(2-(6,7-dimethoxy-1,2,3,4-tetrahydroisoquinolin-2-yl)ethyl)phenyl)-1-fluoro-5-methoxyacridone-4-carboxamide], the logIC50 (human Pgp) was 0.24±0.04 and the “IC50 times higher than 1” value (human Pgp; human, pH 7.4) was “about 4 times”.
For `COc1cc2c(cc1OC)CN(CCc1ccc(NC(=O)c3ccc([N+](=O)[O-])c4c(=O)c5cccc(OC)c5[nH]c34)cc1)CC2` [4c, N-(4-(2-(6,7-dimethoxy-1,2,3,4-tetrahydroisoquinolin-2-yl)ethyl)phenyl)-5-methoxy-1-nitroacridone-4-carboxamide], the logIC50 (human Pgp) was 0.21±0.07.
`COc1cc2c(cc1OC)CN(CCc1ccc(NC(=O)c3cc(Cl)cc4c(=O)c5cccc(OC)c5[nH]c34)cc1)CC2` [4d, 2-Chloro-N-(4-(2-(6,7-dimethoxy-1,2,3,4-tetrahydroisoquinolin-2-yl)ethyl)phenyl)-5-methoxyacridone-4-carboxamide] showed a logIC50 (human Pgp) of 0.14±0.08.
Work on `COc1cc2c(cc1OC)CN(CCc1ccc(NC(=O)c3cc(F)cc4c(=O)c5cccc(OC)c5[nH]c34)cc1)CC2` [4e, N-(4-(2-(6,7-dimethoxy-1,2,3,4-tetrahydroisoquinolin-2-yl)ethyl)phenyl)-2-fluoro-5-methoxyacridone-4-carboxamide] yielded a logIC50 (human Pgp) of −0.21±0.08.
In the case of `COc1cc2c(cc1OC)CN(CCc1ccc(NC(=O)c3ccc([18F])c4c(=O)c5cccc(OC)c5[nH]c34)cc1)CC2` [[^18F]4b, 1-[^18F]fluoroelacridar], the “brain activity uptake increase after unlabelled 1 (group 2 vs group 1)” value (Pgp/BCRP at the BBB [1]) was 9.5 times, the “total radioactivity in brain in the form of unchanged tracer” value ([2]; rat brain extracts, 40 min after injection, HPLC) was greater than 90% and the “total radioactivity in the form of unchanged tracer, HPLC of SPE fraction 3” value ([2]; rat plasma, 40 min sample) was 72±27%. For the same molecule, the “protein-bound in rat plasma” value [3] was 98.0±1.7%.
In the case of `COc1cc2c(cc1OC)CN(CCc1ccc(NC(=O)c3cccc4c(=O)c5cccc(OC)c5[nH]c34)cc1)CC2` [compound 1, elacridar], the “Maximal inhibitory effect (%)” value (human Pgp; human, pH 7.4) is given as 100%, the “dose at which brain uptake of [11C]1 started to increase” value (Pgp/BCRP at the BBB [4]) is given as “greater than 0.1 mg/kg” and the “half-maximum effect dose for increase of [11C]1 brain uptake” value (Pgp/BCRP at the BBB [4]) is given as 1.55 mg/kg. For the same molecule, the “stimulation of ATPase activity” value (Pgp) was “does not stimulate”.
In the case of `COc1cc2c(cc1OC)CN(CCc1ccc(NC(=O)c3cc(OC)c(OC)cc3NC(=O)c3cnc4ccccc4c3)cc1)CC2` [tariquidar], the BCRP transport (human BCRP) is given as “avid substrate of BCRP”.
